Data as given in ChEMBL document CHEMBL3351542, “Nonpeptide small molecule agonist and antagonist original leads for neuropeptide FF1 and FF2 receptors” (J Med Chem, 2014).
Activity calls are given as the source filed them. No cut-off for these calls is given here. Square brackets hold non-standard residues; d marks the D form. Peptide text beside a SMILES is read from it. NMeF = CN[C@@H](Cc1ccccc1)C(=O)O

Tests used:
[1] = biological target: T1, Neuropeptide FF receptor 2 (Homo sapiens, UniProt Q9Y5X5); assay: Displacement of [3H]EYF from human NPFF2 receptor expressed in CHO cells after 1 hr by liquid scintillation counting analysis; format: cell-based
Homo sapiens [2] = organism: Homo sapiens; assay: Selectivity ratio of Ki for human NPFF2 receptor to Ki for human NPFF1 receptor
[3] = biological target: T2, Neuropeptide FF receptor 1 (Homo sapiens, UniProt Q9GZQ6); assay: Displacement of [3H]NPVF from human NPFF1 receptor expressed in CHO cells after 1 hr by liquid scintillation counting analysis; format: cell-based
[4] = biological target: T2, Neuropeptide FF receptor 1; assay: Agonist activity at human NPFF1 receptor expressed in CHO cells at 10 uM after 60 mins by [35S-GTPgammaS] binding assay relative to control; format: functional, cell-based
In short: (§1)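 CHO cell membranes stably expressing hNPFF1-R (1.5 μg protein) or hNPFF2-R (0.7 μg). 60 min at 30 °C in 20 mM HEPES pH 7.4, 20 mM NaCl, 3 mM MgCl2, 0.1% BSA, saponin, GDP 0.1 μM (NPFF1) or 1 μM (NPFF2), 0.066 nM [35S]GTPγS; filtration, scintillation counting. Compound at 10 μM; % stimulation over basal, compared with 1DMe 10 μM. Two–four experiments in duplicate.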

[5] = biological target: T1, Neuropeptide FF receptor 2; assay: Displacement of [125I]EYF from human NPFF2 receptor expressed in CHO cells after 1 hr by liquid scintillation counting analysis; format: cell-based
In short: (§2)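 Competition binding on CHO membranes stably expressing hNPFF1-R ([125I]YVP) or hNPFF2-R ([125I]EYF). Ki reported as mean ± SEM of two to four experiments in duplicate.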

[6] = biological target: T1, Neuropeptide FF receptor 2; assay: Agonist activity at human NPFF2 receptor expressed in CHO cells at 10 uM after 60 mins by [35S-GTPgammaS] binding assay relative to control; format: functional, cell-based; in short: as §1
[7] = biological target: T2, Neuropeptide FF receptor 1; assay: Displacement of [125I]YVP from human NPFF1 receptor expressed in CHO cells after 1 hr by liquid scintillation counting analysis; format: cell-based; in short: as §2
Homo sapiens [8] = organism: Homo sapiens; assay: Selectivity ratio of Ki for human NPFF1 receptor to Ki for human NPFF2 receptor
[9] = biological target: T1, Neuropeptide FF receptor 2; assay: Antagonist activity at human NPFF2 receptor expressed in CHO cells assessed as reversal of 1DMe-induced inhibition of intracellular cAMP accumulation after 10 mins by liquid scintillation counting analysis relative to control; format: functional, cell-based
[10] = biological target: T2, Neuropeptide FF receptor 1; assay: Antagonist activity at human NPFF1 receptor expressed in CHO cells assessed as reversal of NPVF-induced inhibition of intracellular cAMP accumulation after 10 mins by liquid scintillation counting analysis relative to control; format: functional, cell-based
Homo sapiens [11] = organism: Homo sapiens; assay: Selectivity for human NPFF2 receptor over human NPFF1 receptor
[12] = biological target: T2, Neuropeptide FF receptor 1; assay: Agonist activity at human NPFF1 receptor expressed in CHO cells assessed as inhibition of forskolin-induced intracellular cAMP accumulation by liquid scintillation counting analysis; format: functional, cell-based
In short: (§3)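 Stably transfected CHO cells (200000) seeded overnight, labelled 1 h at 37 °C with [3H]adenine plus 0.1 μM adenine, rinsed in HEPES-Krebs-Ringer pH 7.4. Compound alone added with forskolin (20 μM in the added solution), IBMX and Ro-20 1724; 10 min at 37 °C, stopped with HCl. [3H]cAMP isolated on acid alumina columns, scintillation counted. Duplicates, two to four experiments.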

[13] = biological target: T1, Neuropeptide FF receptor 2; assay: Agonist activity at human NPFF2 receptor expressed in CHO cells assessed as inhibition of forskolin-induced intracellular cAMP accumulation by liquid scintillation counting analysis; format: functional, cell-based
[14] = biological target: T2, Neuropeptide FF receptor 1; assay: Partial agonist activity at human NPFF1 receptor expressed in CHO cells assessed as inhibition of forskolin-induced intracellular cAMP accumulation at >1 uM by liquid scintillation counting analysis; format: functional, cell-based; in short: as §3
[15] = biological target: T1, Neuropeptide FF receptor 2; assay: Antagonist activity at human NPFF2 receptor expressed in CHO cells assessed as reversal of 1DMe-induced inhibition of intracellular cAMP accumulation at 10 to 30 uM after 10 mins by liquid scintillation counting analysis relative to control; format: functional, cell-based
[16] = biological target: T1, Neuropeptide FF receptor 2; assay: Partial agonist activity at human NPFF2 receptor expressed in CHO cells assessed as inhibition of forskolin-induced intracellular cAMP accumulation at >1 uM by liquid scintillation counting analysis; format: functional, cell-based; in short: as §3
[17] = biological target: T1, Neuropeptide FF receptor 2; assay: Agonist activity at human NPFF2 receptor expressed in CHO cells assessed as inhibition of forskolin-induced intracellular cAMP accumulation up to 1 uM by liquid scintillation counting analysis; format: functional, cell-based; in short: as §3
[18] = biological target: T1, Neuropeptide FF receptor 2; assay: Antagonist activity at human NPFF2 receptor expressed in CHO cells assessed as inhibition of forskolin-induced intracellular cAMP accumulation at 10 to 30 uM after 10 mins by liquid scintillation counting analysis relative to control; format: functional, cell-based
In short: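 At hNPFF2 CHO cells, compound alone tested at 10 and 30 μM in the forskolin-stimulated [3H]cAMP accumulation assay (10 min, 37 °C, IBMX and Ro-20 1724 present, alumina column isolation). Read-out is % inhibition of cAMP accumulation.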

[19] = biological target: T2, Neuropeptide FF receptor 1; assay: Agonist activity at human NPFF1 receptor expressed in CHO cells assessed as inhibition of forskolin-induced intracellular cAMP accumulation up to 1 uM by liquid scintillation counting analysis; format: functional, cell-based; in short: as §3

T2 sequence (Q9GZQ6 whole entry): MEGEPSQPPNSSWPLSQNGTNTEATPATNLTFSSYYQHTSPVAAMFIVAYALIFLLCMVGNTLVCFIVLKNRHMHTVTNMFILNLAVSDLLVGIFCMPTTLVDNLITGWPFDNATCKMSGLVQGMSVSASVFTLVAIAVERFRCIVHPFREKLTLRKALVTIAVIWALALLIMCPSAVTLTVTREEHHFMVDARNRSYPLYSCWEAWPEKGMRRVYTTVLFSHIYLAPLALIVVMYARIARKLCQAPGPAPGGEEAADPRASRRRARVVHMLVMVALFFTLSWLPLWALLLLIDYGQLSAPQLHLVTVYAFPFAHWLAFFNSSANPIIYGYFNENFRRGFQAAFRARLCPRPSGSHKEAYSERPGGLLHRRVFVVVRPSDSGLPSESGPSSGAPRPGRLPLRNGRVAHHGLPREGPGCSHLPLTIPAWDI
T1 sequence (Q9Y5X5 whole entry): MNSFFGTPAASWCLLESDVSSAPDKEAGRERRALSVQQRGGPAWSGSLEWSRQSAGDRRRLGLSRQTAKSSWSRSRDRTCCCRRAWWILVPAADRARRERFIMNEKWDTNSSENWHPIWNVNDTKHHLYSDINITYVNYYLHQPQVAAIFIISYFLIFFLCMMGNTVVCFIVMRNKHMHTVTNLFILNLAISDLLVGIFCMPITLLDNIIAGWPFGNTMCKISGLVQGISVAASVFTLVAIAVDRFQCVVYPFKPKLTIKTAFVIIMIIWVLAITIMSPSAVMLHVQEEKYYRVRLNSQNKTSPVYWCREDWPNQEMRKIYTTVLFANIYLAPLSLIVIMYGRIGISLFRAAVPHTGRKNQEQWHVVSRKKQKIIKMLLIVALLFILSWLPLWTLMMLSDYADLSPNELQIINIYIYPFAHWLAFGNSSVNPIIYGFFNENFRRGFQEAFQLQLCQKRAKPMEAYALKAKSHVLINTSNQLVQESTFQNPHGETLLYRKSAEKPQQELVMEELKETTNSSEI

N=C(N)NCC(=O)NCC1(Nc2ccc(Cl)c(Cl)c2)CCN(Cc2ccccc2)CC1
Ki [1]: 409 nM | Ratio Ki (Homo sapiens [2]): 2.1 | Ki [3]: 191 nM

N=C(N)NCCC[C@H](N)C(=O)NCC1(Nc2ccccc2)CCN(Cc2ccccc2)CC1
Emax [4]: 36% | Ki [5]: 1050 nM | Emax [6]: 184% | Ki [7]: 487 nM

N=C(N)NCC(=O)NCC1(Nc2ccccc2)CCN(CCc2ccccc2)CC1
Ratio Ki (Homo sapiens [8]): 3.2 | Ki [1]: 330 nM | Ki [3]: 1060 nM

N=C(N)NCC(=O)NCC1(Cc2cccc3ccccc23)CCN(Cc2ccccc2)CC1
EC50 [9]: 645 nM | Emax [9]: 22% | Ki [1]: 30 nM | Ki [3]: 112 nM | Activity [10]: Dose-dependent effect | EC50 [10]: 2600 nM | Emax [10]: 56.2%

COC(=O)c1ccc(CN2CCC(CNC(=O)CNC(=N)N)(Nc3ccccc3)CC2)cc1
Ki [1]: 1510 nM | Ratio Ki (Homo sapiens [2]): 4.5 | Ki [3]: 340 nM

H-SLNFEELKDWGPKNVIKMSTPAVNKMPHSFANLPLRF-NH2
Selectivity ratio (Homo sapiens [11]): 1.2

CC(C)C[C@H](NC(=O)[C@H](Cc1ccccc1)NC(=O)[C@H](C)NC(=O)[C@H](CCC(N)=O)NC(=O)[C@@H](N)CO)C(=O)N[C@@H](Cc1ccccc1)C(=O)N[C@@H](CCC(N)=O)C(=O)N1CCC[C@H]1C(=O)N[C@@H](CCC(N)=O)C(=O)N[C@@H](CCCNC(=N)N)C(=O)N[C@@H](Cc1ccccc1)C(N)=O
Selectivity ratio (Homo sapiens [11]): 10.7

N=C(N)NCC(=O)NCC1(Cc2ccc(-c3ccccc3)cc2)CCN(Cc2ccccc2)CC1
Ki [1]: 910 nM | Ratio Ki (Homo sapiens [2]): 3 | Ki [3]: 296 nM

COc1cc(NC2(CNC(=O)CNC(=N)N)CCN(Cc3ccccc3)CC2)cc(OC)c1
Ki [1]: 987 nM | Ki [3]: 114 nM | EC50 [12]: > 10000 nM

N=C(N)NCC(=O)NCC1(Cc2ccc3ccccc3c2)CCN(Cc2ccccc2)CC1
Ratio Ki (Homo sapiens [8]): 1.5 | Ki [1]: 205 nM | Ki [3]: 316 nM

N=C(N)NCC1(Nc2ccccc2)CCN(CCc2ccccc2)CC1
Ki [5]: 2770 nM | Ki [7]: 2960 nM

N=C(N)NCC(=O)NCC1(CCc2ccccc2)CCN(Cc2ccccc2)CC1
Ki [1]: 465 nM | Ratio Ki (Homo sapiens [2]): 3 | Ki [3]: 151 nM

N=C(N)NCC(=O)NCC1(Nc2ccccc2)CCN(Cc2cccc3ccccc23)CC1
Ratio Ki (Homo sapiens [8]): 4.2 | Ki [1]: 129 nM | Ki [3]: 538 nM

CN1CCC(CNC(=O)[C@@H](N)CCCNC(=N)N)(Nc2ccccc2)CC1
Ki [5]: > 5000 nM | Ki [7]: > 5000 nM

N=C(N)NCC(=O)NCC1(Nc2ccccc2)CCN(CC2CCCCC2)CC1
Ratio Ki (Homo sapiens [8]): 5.5 | Ki [1]: 298 nM | Ki [3]: 1640 nM

N=C(N)NCCC(=O)NCC1(Nc2ccccc2)CCN(Cc2ccccc2)CC1
Ki [1]: 2910 nM | Ratio Ki (Homo sapiens [2]): 6 | Ki [3]: 441 nM

N=C(N)NCCC[C@H](N)C(=O)NCC1(Nc2ccccc2)CCN(CCc2ccccc2)CC1
Ki [5]: 1690 nM | Ki [7]: 2910 nM

N=C(N)NCC(=O)NCC1(Cc2ccccc2)CCN(Cc2ccccc2)CC1
EC50 [13]: > 1000 nM | Ki [1]: 84 nM | Ki [3]: 417 nM

N=C(N)NCC(=O)NCC1(Nc2ccccc2)CCN(Cc2ccc3ccccc3c2)CC1
Ki [1]: 504 nM | Ratio Ki (Homo sapiens [2]): 3.6 | Ki [3]: 141 nM

CN1CCC(CNC(=N)N)(Nc2ccccc2)CC1
Ki [5]: > 5000 nM | Ki [7]: > 5000 nM

N=C(N)NCC(=O)NCC1(Nc2cccc3ccccc23)CCN(Cc2ccccc2)CC1
Ki [1]: 309 nM | Ki [3]: 94 nM | EC50 [12]: > 10000 nM

N=C(N)NCCC[C@H](N)C(=O)NCC1CCN(Cc2ccccc2)CC1
Ki [5]: 7580 nM | Ki [7]: > 5000 nM

N=C(N)NCC(=O)NCC1(c2ccccc2)CCN(Cc2ccccc2)CC1
Ki [1]: 3500 nM | Ratio Ki (Homo sapiens [2]): 6.9 | Ki [3]: 511 nM

N=C(N)NCC1(Nc2ccccc2)CCN(Cc2ccccc2)CC1
Ki [5]: 6620 nM | Ki [7]: 1880 nM

N=C(N)NCCNC(=O)C1(Nc2ccccc2)CCN(Cc2ccccc2)CC1
Ki [1]: 1430 nM | Ki [3]: 81 nM | Activity [10]: Dose-dependent effect | EC50 [10]: 3520 nM | Emax [10]: 68%

CC(C)C[C@H](NC(=O)[C@H](N)Cc1ccc(O)cc1)C(=O)N(C)[C@@H](Cc1ccccc1)C(=O)N[C@@H](CCC(N)=O)C(=O)N1CCC[C@H]1C(=O)N[C@@H](CCC(N)=O)C(=O)N[C@@H](CCCNC(=N)N)C(=O)N[C@@H](Cc1ccccc1)C(N)=O (H-[dY]L[NMeF]QPQRF-NH2)
Ki ([7]; cho): 4 nM

H-AGEGLSSPFWSLAAPQRF-NH2
Selectivity ratio (Homo sapiens [11]): 10.1

N=C(N)NCC(=O)NCC1(Nc2ccccc2)CCNCC1
Ki [1]: 2760 nM | Ki [3]: 15100 nM

N=C(N)NCC(=O)NCC1(Nc2ccccc2)CCN(Cc2ccccc2)CC1
Activity [14]: inactive | Ki [1]: 405 nM | inhibition [15]: Active | Ki [3]: 319 nM | Activity [16]: inactive | EC50 [10]: 22000 nM | Emax [10]: 83% | Activity [17]: Active | Emax [18]: 20% | Activity [19]: Active

N=C(N)NCC(=O)NCC1(Nc2ccccc2)CCN(Cc2ccc(Br)cc2)CC1
Ki [1]: 454 nM | Ratio Ki (Homo sapiens [2]): 4 | Ki [3]: 112 nM

COc1cccc(NC2(CNC(=O)CNC(=N)N)CCN(Cc3ccccc3)CC2)c1
Ki [1]: 884 nM | Ratio Ki (Homo sapiens [2]): 4.4 | Ki [3]: 201 nM

N=C(N)NCC(=O)NCC1(Cc2ccc(Cl)c(Cl)c2)CCN(Cc2ccccc2)CC1
Ratio Ki (Homo sapiens [8]): 5.3 | Ki [1]: 82 nM | Ki [3]: 432 nM

N=C(N)NCCC[C@H](N)C(=O)NCC1(Nc2ccccc2)CCN(Cc2ccc3ccccc3c2)CC1
Ki [5]: 304 nM | Ratio Ki (Homo sapiens [8]): 1.6 | Ki [7]: 479 nM
